Assay results: ChEMBL document CHEMBL4390662, “Design, synthesis and biological evaluation of novel α-acyloxy carboxamides via Passerini reaction as caspase 3/7 activators” (Eur J Med Chem, 2019)
≈ marks a conversion by molar mass, not a printed value. Calls of active or inactive are those of the source. The rule behind the calls is not given here.

What was measured:
[1] = system: MCF7; test: Cytotoxicity against human MCF7 cells assessed as cell growth inhibition incubated for 72 hrs by MTT assay; format: functional, cell-based; settings: MCF7, 72 h
Summary of the method: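 Cells grown in RPMI-1640 with 10% FBS and seeded at 5×10^3 per well. After 24 h, serial concentrations given for 72 h at 37°C, 5% CO2. Then 5 mg/mL MTT stock added for 3 h, formazan dissolved in DMSO, A570 read. IC50 calculated from the curves.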

[2] = Selectivity index, ratio of IC50 for human WI38 cells to IC50 for mouse NFS60 cells
Summary of the method: (§1)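 SI calculated as IC50 on normal Wi-38 fibroblasts divided by IC50 on the cancer cell line. Both came from 72 h MTT assays.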

[3] = Selectivity index, ratio of IC50 for human WI38 cells to IC50 for human HepG2 cells; format: toxicity; settings: WI38 cells versus HepG2 cells, read-out: Ratio IC50; summary of the method: as §1
[4] = system: NFS-60; test: Induction of apoptosis in mouse NFS60 cells assessed as total apoptotic cells at IC50 incubated for 72 hrs by annexin V/propidium iodide staining based flow cytometry (reference value: 0.495 +/- 0.01%); format: functional
[5] = system: HepG2; test: Induction of apoptosis in human HepG2 cells assessed as late apoptotic cells at IC50 incubated for 72 hrs by annexin V/propidium iodide staining based flow cytometry (reference value: 0.1 +/- 0.001%); format: functional
[6] = system: MCF7; test: Induction of apoptosis in human MCF7 cells assessed as caspase 3/7 activity using DEVD aminoluciferin as substrate at IC50 after 24 hrs […] relative to control; format: functional
Summary of the method: (§2)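 Caspase 3/7 activation measured with Caspase-Glo 3/7 kit using a luminogenic caspase-cleavable substrate. […] Reported as percent activation, mean ± SEM.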

[7] = system: HepG2; test: Induction of apoptosis in human HepG2 cells assessed as caspase 3/7 activity using DEVD aminoluciferin as substrate at IC50 after 24 hrs by fluorescence assay relative to control; format: functional; summary of the method: as §2
[8] = system: Staphylococcus aureus; test: Antimicrobial activity against Staphylococcus aureus ATCC 25923 incubated for 24 hrs by microdilution assay; format: functional
Summary of the method: (§3)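 Two-fold serial dilutions of test solutions made in Mueller Hinton broth and inoculated. Incubated at 37°C for 24 h. MIC taken as the lowest concentration with no growth. Ciprofloxacin is the antibacterial reference, fluconazole the antifungal one, and DMSO the blank.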

[9] = system: Escherichia coli; test: Antimicrobial activity against Escherichia coli ATCC 25922 incubated for 24 hrs by microdilution assay; format: functional; settings: ATCC 25922, 24 h; summary of the method: as §3
[10] = system: Candida albicans; test: Antimicrobial activity against Candida albicans ATCC 90028 incubated for 24 hrs by microdilution assay; format: functional; summary of the method: as §3
[11] = system: Staphylococcus aureus; test: Antimicrobial activity against Staphylococcus aureus ATCC 25923 incubated for 24 hrs by agar well diffusion assay; format: functional
Summary of the method: (§4)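 Nutrient agar spread with 100 µL inoculum: bacteria at 1×10^8 CFU/mL, fungi at 1×10^6 CFU/mL. 10 mm wells loaded with 100 µL of compound in DMSO (final 1 mg/mL). Bacteria incubated 24 h at 37 °C, fungi 48 h at 28 °C. Inhibition zones measured in mm. Ciprofloxacin and fluconazole standards at 1 mg/mL, DMSO negative control.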

[12] = system: Enterococcus faecalis; test: Antimicrobial activity against Enterococcus faecalis ATCC 29212 incubated for 24 hrs by agar well diffusion assay; format: functional; summary of the method: as §4
[13] = system: Pseudomonas aeruginosa; test: Antimicrobial activity against Pseudomonas aeruginosa ATCC 27853 incubated for 24 hrs by agar well diffusion assay; format: functional; summary of the method: as §4
[14] = system: Escherichia coli; test: Antimicrobial activity against Escherichia coli ATCC 25922 incubated for 24 hrs by agar well diffusion assay; format: functional; summary of the method: as §4
[15] = system: Candida albicans; test: Antimicrobial activity against Candida albicans ATCC 90028 incubated for 48 hrs by agar well diffusion assay; format: functional; summary of the method: as §4
[16] = system: MCF7; test: Induction of apoptosis in human MCF7 cells assessed as early apoptotic cells level at IC50 incubated for 72 hrs by annexin V/propidium iodide staining based flow cytometry (reference value: 0.01%); format: functional
[17] = system: HepG2; test: Induction of apoptosis in human HepG2 cells assessed as viable cells level at IC50 incubated for 72 hrs by annexin V/propidium iodide staining based flow cytometry (reference value: 98.97%); format: functional
[18] = system: HepG2; test: Induction of apoptosis in human HepG2 cells assessed as early apoptotic cells level at IC50 incubated for 72 hrs by annexin V/propidium iodide staining based flow cytometry (reference value: 0.05%); format: functional

Compound	IC50 [1]	Ratio IC50 [2]	selectivity ratio [3]	Activity [4]	Activity [5]	Activity [6]	Activity [7]	MIC [8]	MIC [9]	MIC [10]	diameter of the inhibition zone (DIZ) [11]	diameter of the inhibition zone (DIZ) [12]	diameter of the inhibition zone (DIZ) [13]	diameter of the inhibition zone (DIZ) [14]	diameter of the inhibition zone (DIZ) [15]	Activity [16]	Activity [17]	Activity [18]
O=C(Cc1ccccc1)OC1(C(=O)Nc2ccc([N+](=O)[O-])cc2)CCCCC1	7.7 nM	5.419	3.09	34.129%	27.77%	43.04%	47.64%	inactive	2680 µM (≈ 1020 µg/mL)	inactive	inactive	inactive	15 mm	16 mm	inactive	7.06%	63.53%	2.74%
O=C(OC1(C(=O)Nc2ccc([N+](=O)[O-])cc2)CCCCC1)C(O)c1ccccc1 (stereo unspecified)	5.01 nM	10.82	11	44.185%	42.85%	55.04%	53.64%	inactive	2570 µM (≈ 1020 µg/mL)	inactive	inactive	inactive	14 mm	16 mm	inactive	3.76%	47.87%	3.14%
O=C(OC1(C(=O)Nc2ccc([N+](=O)[O-])cc2)CCCCC1)c1ccc([N+](=O)[O-])cc1	8.7 nM	98.831	54	41.795%	23.385%	50.94%	50.68%									1.96%	57.37%	1.95%
